Key:
RKO = test: Antiproliferative activity against wild-type p53 expressing human RKO cells assessed as inhibition of cell proliferation by MTT assay; assay type: functional, cell-based
[1] = Antiproliferative activity against wild-type p53 expressing human HCT116 cells assessed as inhibition of cell proliferation by MTT assay; assay type: functional, cell-based; conditions: HCT-116
[2] = molecular target: T1, Tumour suppressor p53/oncoprotein Mdm2 (Homo sapiens, UniProt Q00987); test: Inhibition of p53-MDM2 (unknown origin) interaction using 0.2% BSA buffer after 1 hr by HTRF assay; assay type: protein assay
MDA-MB-435 = test: Antiproliferative activity against p53 mutant expressing human MDA-MB-435 cells assessed as inhibition of cell proliferation by MTT assay; assay type: functional, cell-based
SW480 = test: Antiproliferative activity against p53 mutant expressing human SW480 cells assessed as inhibition of cell proliferation by MTT assay; assay type: functional, cell-based
[3] = Apparent terminal half life in C57 mouse at 5 mg/kg, iv; assay type: ADME, organism-based; set-up: dose 5 mg/kg, route intravenous; conditions: in vivo, read-out: betat1/2(app) (converted)
Procedure, shortened: (§1)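 Male C57 mice received a single dose, given orally or intravenously in separate arms. Plasma pharmacokinetic parameters were derived from the resulting concentration–time data and reported as means.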

[4] = Oral bioavailability in C57 mouse at 50 mg/kg; assay type: ADME, organism-based; conditions: in vivo; procedure, shortened: as §1
[5] = Total plasma clearance in C57 mouse at 5 mg/kg, iv; assay type: ADME, organism-based; set-up: dose 5 mg/kg, route intravenous; procedure, shortened: as §1
[6] = Cmax in C57 mouse at 50 mg/kg, po; assay type: ADME, organism-based; set-up: dose 50 mg/kg, route oral; conditions: in vivo; procedure, shortened: as §1
[7] = molecular target: T1, Tumour suppressor p53/oncoprotein Mdm2; test: Inhibition of p53-MDM2 (unknown origin) interaction using 0.02% BSA buffer after 1 hr by HTRF assay; assay type: protein assay
[8] = Oral bioavailability in C57 mouse at 25 mg/kg; assay type: ADME, organism-based; conditions: in vivo; procedure, shortened: as §1
[9] = Cmax in C57 mouse at 25 mg/kg, po; assay type: ADME, organism-based; set-up: dose 25 mg/kg, route oral; conditions: in vivo; procedure, shortened: as §1

T1 sequence (P04637 whole entry): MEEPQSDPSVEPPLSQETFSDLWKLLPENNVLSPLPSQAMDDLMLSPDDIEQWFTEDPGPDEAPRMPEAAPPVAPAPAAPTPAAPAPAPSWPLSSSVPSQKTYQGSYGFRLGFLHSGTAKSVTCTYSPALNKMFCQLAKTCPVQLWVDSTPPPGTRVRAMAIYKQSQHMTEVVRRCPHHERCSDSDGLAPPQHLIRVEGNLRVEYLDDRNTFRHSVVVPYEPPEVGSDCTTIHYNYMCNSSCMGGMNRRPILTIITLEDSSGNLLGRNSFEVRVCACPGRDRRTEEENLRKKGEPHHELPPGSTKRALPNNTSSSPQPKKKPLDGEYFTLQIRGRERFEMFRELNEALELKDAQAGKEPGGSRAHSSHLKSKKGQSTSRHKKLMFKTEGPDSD
T1 sequence (Q00987 whole entry): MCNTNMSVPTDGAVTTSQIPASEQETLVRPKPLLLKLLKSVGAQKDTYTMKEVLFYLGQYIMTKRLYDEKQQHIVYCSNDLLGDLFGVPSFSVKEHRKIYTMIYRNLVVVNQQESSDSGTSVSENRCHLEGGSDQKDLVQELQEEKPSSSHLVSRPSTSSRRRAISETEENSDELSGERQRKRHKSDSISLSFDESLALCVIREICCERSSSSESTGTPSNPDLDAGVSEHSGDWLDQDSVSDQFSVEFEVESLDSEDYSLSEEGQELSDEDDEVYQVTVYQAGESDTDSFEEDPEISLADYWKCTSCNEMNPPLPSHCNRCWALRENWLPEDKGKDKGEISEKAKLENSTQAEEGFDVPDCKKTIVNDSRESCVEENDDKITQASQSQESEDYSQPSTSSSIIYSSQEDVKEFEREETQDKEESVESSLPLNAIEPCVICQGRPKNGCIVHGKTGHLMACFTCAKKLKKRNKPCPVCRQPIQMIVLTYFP

Compound	IC50 (RKO) [nM]	IC50 [1] [nM]	IC50 [2] [nM]	IC50 (MDA-MB-435) [nM]	IC50 (SW480) [nM]	half-life [3] [h]	bioavailability [4] [%]	clearance [5] [mL/min/kg]	Cmax [6] [ng/mL]	IC50 [7] [nM]	bioavailability [8] [%]	Cmax [9] [ng/mL]
COc1cc(C(N)=O)ccc1NC(=O)[C@@H]1N[C@@H](CC(C)(C)C)[C@@]2(C(=O)Nc3cc(Cl)cc(F)c32)[C@H]1c1cccc(Cl)c1F	80	120	6	12000	10500							
CC(C)(C)C[C@@H]1N[C@@H](C(=O)Nc2ccc(C(N)=O)cc2F)[C@H](c2cccc(Cl)c2F)[C@]12C(=O)Nc1cc(Cl)ccc12	220	120	7	10000	7100	15.3	75	3.4	13100	7		
CC(C)(C)C[C@@H]1N[C@@H](C(=O)Nc2ccc(C(N)=O)cc2)[C@H](c2cccc(Cl)c2F)[C@]12C(=O)Nc1cc(Cl)c(F)cc12	430	180		10900	15200	8.8	45	2.6	8700			
COc1cc(OCCO)ccc1NC(=O)[C@@H]1N[C@@H](CC(C)(C)C)[C@@]2(C(=O)Nc3cc(Cl)ccc32)[C@H]1c1cccc(Cl)c1F	16	8		9500	4450	6.6		6.7			55	4300
CC(C)(C)C[C@@H]1N[C@@H](C(=O)Nc2ccc(OCCO)cc2)[C@H](c2cccc(Cl)c2F)[C@]12C(=O)Nc1cc(Cl)ccc12	280	180	8	10800	11300							
CC(=O)N1CCCC([C@]2(Cc3cccc(Cl)c3)C(=O)Nc3cc(Cl)ccc32)C1 (stereo partly specified)			3900									
COc1cc(NC(=O)[C@@H]2N[C@@H](CC(C)(C)C)[C@@]3(C(=O)Nc4cc(Cl)ccc43)[C@H]2c2cccc(Cl)c2F)ccc1C(=O)O	240	50		11500	14400							
COc1cc(NC(=O)[C@H]2N[C@H](CC(C)(C)C)[C@]3(C(=O)Nc4cc(Cl)ccc43)[C@@H]2c2cccc(Cl)c2F)ccc1C(=O)O			3740							3090		
COc1cc(C(N)=O)ccc1NC(=O)[C@@H]1N[C@@H](CC(C)(C)C)[C@@]2(C(=O)Nc3c2ccc(Cl)c3F)[C@H]1c1cccc(Cl)c1F (racemic)	1080	670	18	9400	7500					15		
COc1cc(C(=O)O)ccc1NC(=O)[C@@H]1N[C@@H](CC(C)(C)C)[C@@]2(C(=O)Nc3cc(Cl)ccc32)[C@H]1c1cccc(Cl)c1F	20	10		12100	9800	11.1		34.6			21	800
COc1cc(NC(=O)[C@@H]2N[C@@H](CC(C)(C)C)[C@@]3(C(=O)Nc4cc(Cl)ccc43)[C@H]2c2cccc(Cl)c2F)ccc1C(N)=O	90	80		6920	3960							
CC(C)(C)C[C@@H]1N[C@@H](C(=O)Nc2ccc(C(N)=O)cc2)[C@H](c2cccc(Cl)c2F)[C@]12C(=O)Nc1cc(Cl)ccc12	150	70	5	11600	14300	10.4	63	3.5	8300	5		

Source: ChEMBL document CHEMBL3352737, “Discovery of potent and selective spiroindolinone MDM2 inhibitor, RO8994, for cancer therapy” (Bioorg Med Chem, 2014)
